Each block holds one molecule with its values, some of them ahead of it.
Experiments:
[1] = target: Ku70/80 (Homo sapiens, UniProt P12956+P13010); experiment: Electrophoretic mobility shift assay; format: binding
In short: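 Purified Ku pre-incubated with varying concentrations of test compound, then added to 5′-[32P]-labeled 30-bp duplex DNA made by annealing a labeled strand to its complement. Incubated 30 min at 25°C, resolved on a 6% non-denaturing polyacrylamide gel, then phosphorimaged and quantified. Triplicate titrations, IC50 from fitted binding curves.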

[2] = system: Ku80-wt mouse embryo fibroblasts (MEF); experiment: CCK-8 cell viability, wild type MEF; format: cell-based; conditions: 20 μM
In short: (§1)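 Ku80-wt and Ku80-null MEFs in RPMI with 10% FBS, 5 × 10^3 per well, grown 24 h before treatment. Exposed 48 h in Opti-MEM to vehicle or 20 μM test compound, concurrently with indicated bleomycin concentrations (or compound alone), 1% DMSO constant. CCK-8 about 2 h, A450 read; percent viability relative to vehicle controls. Mean and SEM of triplicates.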

[3] = Solubility and stability; format: physicochemical
[4] = system: Ku80-null mouse embryo fibroblasts (MEF); experiment: CCK-8 cell viability, Ku80-null MEF; format: cell-based
In short: as §1

[5] = target: DNA-PK (Homo sapiens, UniProt P12956+P13010); experiment: DNA-PK phosphoryl-transferase kinase assay with p53 peptide substrate; format: biochemical
In short: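 DNA-PKcs purified from HeLa or HEK 293 cells and combined with Ku; test compound pre-incubated with the enzyme 15 min. Reaction started with ATP, unlabeled 30-bp duplex DNA and synthetic p53-based peptide. [32P] transfer run at 37°C for 15 min, stopped with 30% acetic acid, spotted on P81 filters and washed. Read by phosphorimaging. Triplicate titrations, IC50 from fitted binding curves.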

[6] = target: Ku protein (Homo sapiens, UniProt P12956+P13010); experiment: Thermal-shift assay; format: binding
In short: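 Purified Ku70/80 (baculovirus-infected Sf9 cells) mixed with DMSO vehicle or a fixed test-compound concentration, then split into aliquots. Aliquots heated 3 min at a range of temperatures, cooled to 4 °C and spun at 12,000 × g for 20 min. Soluble Ku70 detected by SDS-PAGE western blot with chemiluminescence. Band intensities normalised to the 40 °C point, fit to a 4-parameter sigmoid, giving T1/2.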

[7] = system: γ-H2AX in H460 cells; experiment: Immunofluorescence of γ-H2AX after Bleomycin; format: cell-based; conditions: 20 μM, 10 μM Bleomycin 1 h
In short: (§2)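 H460 cells on coverslips overnight, then 10 μM bleomycin for 1 h at 37 °C with 20 μM test compound, given concurrently or after 1 or 2 h preincubation; controls in 1% DMSO. Fixed in 4% PFA, permeabilised in 0.1% Triton, blocked. Stained with anti-p-DNA-PKcs S2056 and anti-γH2AX S139 (1:200, overnight 4 °C), plus DAPI. Fiji scored p-S2056 intensity and γH2AX foci over 200 cells; median, unpaired t-test.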

[8] = target: MELK kinase (Homo sapiens, UniProt Q14680); experiment: Kinase screen; format: biochemical; conditions: 2.5 μM
In short: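 Panel of 24 kinases, each with its own substrate, run in triplicate with or without 2.5 μM test compound using ADP-Glo. After ATP depletion, generated ADP was read by coupled luciferase luminescence. Percent activity remaining, or inhibition, calculated relative to DMSO vehicle controls.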

[9] = system: H460 cells; experiment: CRISPR/Cas9 HDR-mediated gene insertion at EMX1; format: cell-based; conditions: 20 μM
In short: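 Donor carrying GFP and a puromycin-resistance gene, flanked by 800 bp homology arms to an EMX1 CRISPR cut site, co-transfected into H460 cells with EMX1 gRNA and Cas9 plasmids, with vehicle or 20 μM test compound. Junctional PCR on genomic DNA scored precise homologous integration among puromycin-resistant clones.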

[10] = system: DNA-PKcs p-S2056 in H460 cells; experiment: Immunofluorescence of DNA-PKcs p-S2056 after Bleomycin; format: cell-based; conditions: 20 μM, concurrent or 1-2 h pre-incubation, 10 μM Bleomycin 1 h
In short: as §2

[11] = system: H460 cells; experiment: CCK-8 cell viability with etoposide; format: cell-based; conditions: 20 μM, 48 h
In short: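 H460 cells in RPMI with 10% FBS, plated at 5 × 10^3 per well and grown 24 h. Treated 48 h in Opti-MEM with 20 μM test compound or vehicle plus indicated etoposide concentrations, DMSO held at 1%. CCK-8 added for about 2 h, then A450 read; percent viability taken relative to vehicle-treated controls. Mean and SEM of triplicates.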

Sequence of Ku70/80 (P12956 whole entry): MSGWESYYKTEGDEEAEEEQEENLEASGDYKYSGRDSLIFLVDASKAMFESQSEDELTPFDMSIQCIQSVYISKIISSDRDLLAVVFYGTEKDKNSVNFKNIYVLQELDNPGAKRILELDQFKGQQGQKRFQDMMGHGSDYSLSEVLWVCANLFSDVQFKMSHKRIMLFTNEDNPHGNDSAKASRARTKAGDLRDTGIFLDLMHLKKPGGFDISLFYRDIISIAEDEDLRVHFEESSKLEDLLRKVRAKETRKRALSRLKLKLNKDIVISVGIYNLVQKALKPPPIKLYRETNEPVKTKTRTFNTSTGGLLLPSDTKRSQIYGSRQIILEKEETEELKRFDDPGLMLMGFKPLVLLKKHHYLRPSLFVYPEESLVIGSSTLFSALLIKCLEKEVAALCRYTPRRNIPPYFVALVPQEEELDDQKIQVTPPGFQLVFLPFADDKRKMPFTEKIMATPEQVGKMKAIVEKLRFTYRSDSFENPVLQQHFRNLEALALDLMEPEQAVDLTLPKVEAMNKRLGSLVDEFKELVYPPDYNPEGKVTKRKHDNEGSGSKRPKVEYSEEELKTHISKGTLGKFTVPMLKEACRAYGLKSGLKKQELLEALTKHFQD
Sequence of Ku70/80 (P13010 whole entry): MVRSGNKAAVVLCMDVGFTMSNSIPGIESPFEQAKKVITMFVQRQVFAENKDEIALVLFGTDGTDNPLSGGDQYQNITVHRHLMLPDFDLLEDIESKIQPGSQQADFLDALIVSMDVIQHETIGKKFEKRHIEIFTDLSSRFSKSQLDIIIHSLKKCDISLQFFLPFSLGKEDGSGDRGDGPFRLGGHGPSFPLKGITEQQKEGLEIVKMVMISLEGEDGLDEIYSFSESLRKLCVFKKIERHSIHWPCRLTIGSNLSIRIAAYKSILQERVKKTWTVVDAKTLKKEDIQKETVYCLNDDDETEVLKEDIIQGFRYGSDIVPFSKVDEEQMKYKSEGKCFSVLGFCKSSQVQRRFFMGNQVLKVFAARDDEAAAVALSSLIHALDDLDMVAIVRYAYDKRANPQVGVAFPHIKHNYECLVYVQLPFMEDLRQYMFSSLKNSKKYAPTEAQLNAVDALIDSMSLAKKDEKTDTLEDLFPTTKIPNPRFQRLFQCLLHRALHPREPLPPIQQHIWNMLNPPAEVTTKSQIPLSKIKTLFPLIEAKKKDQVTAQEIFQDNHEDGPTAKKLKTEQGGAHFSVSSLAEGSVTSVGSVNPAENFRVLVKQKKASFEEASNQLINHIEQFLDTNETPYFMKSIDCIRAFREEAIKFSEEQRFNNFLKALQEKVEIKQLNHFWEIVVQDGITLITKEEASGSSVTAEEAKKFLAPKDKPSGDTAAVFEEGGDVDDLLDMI
Sequence of DNA-PK (P12956 whole entry): as the sequence (P12956 whole entry) above
Sequence of DNA-PK (P13010 whole entry): as the sequence (P13010 whole entry) above
Sequence of Ku protein (P12956 whole entry): as the sequence (P12956 whole entry) above
Sequence of Ku protein (P13010 whole entry): as the sequence (P13010 whole entry) above
Sequence of MELK kinase (Q14680 whole entry): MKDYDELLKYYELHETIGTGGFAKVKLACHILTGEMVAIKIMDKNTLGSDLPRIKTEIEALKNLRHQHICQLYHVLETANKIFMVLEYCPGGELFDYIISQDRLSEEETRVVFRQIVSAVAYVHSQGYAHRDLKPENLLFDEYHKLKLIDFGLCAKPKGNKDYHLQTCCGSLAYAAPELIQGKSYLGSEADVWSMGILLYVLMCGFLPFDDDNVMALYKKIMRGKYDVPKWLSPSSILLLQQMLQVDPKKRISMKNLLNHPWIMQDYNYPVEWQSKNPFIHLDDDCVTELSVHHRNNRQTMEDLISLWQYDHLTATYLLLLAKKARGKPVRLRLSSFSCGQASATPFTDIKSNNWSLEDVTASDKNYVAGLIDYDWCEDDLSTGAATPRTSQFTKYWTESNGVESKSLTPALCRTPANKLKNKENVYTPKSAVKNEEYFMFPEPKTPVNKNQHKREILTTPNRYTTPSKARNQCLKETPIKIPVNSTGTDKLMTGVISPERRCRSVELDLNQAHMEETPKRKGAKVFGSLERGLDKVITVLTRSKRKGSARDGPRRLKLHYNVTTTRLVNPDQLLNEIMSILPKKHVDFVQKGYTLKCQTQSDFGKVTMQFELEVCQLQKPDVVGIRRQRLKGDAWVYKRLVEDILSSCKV

impact on Ku–DNA binding activity [1]: no impact
Molecule: O=c1cc(N2CCOCC2)oc2c(-c3cccc4c3sc3ccccc34)cccc12 [NU7441, reference compound]

Molecule: COc1cccc(NC(=O)c2cc(-c3ccc(/C=C4\C(=O)N(c5cccc(C(=O)O)c5)N=C4C)o3)ccc2Cl)c1 [compound 68]
sensitivity to Bleomycin induced by compound, wild type cells ([2]; concurrent 48 h with Bleomycin): increased sensitivity
reduction in survival, single agent ([2]; preliminary single agent experiments): < 10%
solubility compared to 5102 and 5135 [3]: significant increase in solubility
fold increase in Ku–DNA binding inhibitory activity ([1]; on incorporation of 3-methoxyphenyl amide into X80): 4 fold
sensitivity to Bleomycin induced by compound, Ku80-null cells ([4]; 20 μM, concurrent 48 h with Bleomycin): no significant increase in sensitivity
IC50 [5]: 3120 ± 700 nM

IC50 [1]: 3720 ± 1500 nM
IC50 [5]: 500 ± 30 nM
Molecule: COc1cccc(NC(=O)c2cc(-c3ccc(CC4C(=O)N(c5cccc(C(=O)O)c5)N=C4C)o3)ccc2Cl)c1 (stereo not drawn) [compound 149]

shift in Tm of Ku ([6]; vs vehicle Tm of 50°C): 6 °C
Tm of Ku ([6]; with compound): 56 °C
inhibition of MELK kinase [8]: moderate inhibition
IC50 [1]: 1990 ± 900 nM
IC50 [5]: 240 ± 15 nM
Molecule: COc1cccc(NC(=O)c2cc(-c3ccc(CC4C(=O)N(c5cccc(-c6nnn[nH]6)c5)N=C4C)o3)ccc2Cl)c1 (stereo not drawn) [compound 245]
γ-H2AX (DDR) [7]: inhibition of the DDR
Insertion efficiency (%) [9]: 80%
DNA-PKcs Ser 2056 phosphorylation in cells [10]: reduced Ser 2056 phosphorylation

IC50 [1]: 2660 ± 300 nM
IC50 [5]: 110 ± 20 nM
Molecule: COc1cccc(NC(=O)c2cc(-c3ccc(CC4C(=O)N(c5cccc(C(=O)O)c5)N=C4C(F)(F)F)o3)ccc2Cl)c1 (stereo not drawn) [compound 322]
sensitization to etoposide [11]: Sensitization to etoposide

Molecule: Bleomycin [reference compound]
increased sensitivity of Ku80-null cells compared to wt MEFs ([4]; 48 h, CCK-8): ~6 fold
